Broadly, the inhibition is the change of the read-out against control, counted positive when it falls.

The source of these data is ChEMBL document CHEMBL3244072, “Synthesis and antiviral and enzymatic studies of certain 3-deazaguanines and their imidazolecarboxamide precursors” (J Med Chem, 1978).

Calls of active or inactive are those of the source. No cut-off for these calls is given here.

One series relates to Human alphaherpesvirus 1. Put plainly: Antiviral activity against HSV1 infected in human KB cells assessed as inhibition of virus-induced cytopathic effect after 72 hrs relative to control. Type of series: functional, organism-based. Put shortly:
(§1)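 Cell monolayers (18-24 h) infected with 320 CCID50 of virus; compound added within 15 min at half-log dilutions from 1000 to 1 μg/mL. After 72 h at 37 °C, CPE and cytotoxicity scored microscopically (0-4). Virus rating = sum of (control CPE − treated CPE) over drug levels, halved at any level showing toxicity.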

Another series concerns Human alphaherpesvirus 2. Put plainly: Antiviral activity against HSV2 infected in human KB cells assessed as inhibition of virus-induced cytopathic effect after 72 hrs relative to control. Type of series: functional, organism-based. Put shortly:
as §1
(In general: Protection from cytopathic effect is a common read-out in antiviral testing.)

A further series deals with Vaccinia virus. Put plainly: Antiviral activity against Vaccinia virus infected in human KB cells assessed as inhibition of virus-induced cytopathic effect after 72 hrs relative to control. Type of series: functional, organism-based. As to conditions: Orthopoxvirus vaccinia. Put shortly:
as §1

The subject of another series is Human respirovirus 3. Put plainly: Antiviral activity against Parainfluenza virus 3 infected in human KB cells assessed as inhibition of virus-induced cytopathic effect after 72 hrs relative to control. It counts as functional, organism-based. Put shortly: as §1
Series [1] has as its system KB. Put plainly: Antiviral activity against Rhinovirus type 13 infected in human KB cells assessed as inhibition of virus-induced cytopathic effect after 72 hrs relative to control. Type of series: functional, cell-based. As to conditions: Human rhinovirus A13. Put shortly:
as §1

Series [2] relates to Influenza B virus. Put plainly: Antiviral activity against Influenza B virus Lee infected in Swiss-Webster mouse assessed as host mean survival days at 100 mg/kg, po qd for 9 days. Type of series: functional, B/Lee/1940.
In series [3] the test system is Influenza B virus. The series can be described thus: Antiviral activity against Influenza B virus Lee infected in Swiss-Webster mouse assessed as host mean survival days at 50 mg/kg, po qd for 9 days. Type of series: functional, B/Lee/1940.
Series [4] has as its system Influenza B virus. The series can be described thus: Antiviral activity against Influenza B virus Lee infected in Swiss-Webster mouse assessed as host mean survival days at 12.5 mg/kg, po qd for 9 days. It counts as functional, B/Lee/1940.
Series [5] has as its system Ehrlich. The series can be described thus: Inhibition of adenine nucleotide biosynthesis in mouse EAC assessed as [14C]hypoxanthine incorporation at 1 mM after 60 mins by TLC analysis. It counts as functional. Particulars: 1 h. Put shortly:
(§2)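 Ehrlich ascites tumor cells (about 6 × 10^6 cells/mL) preincubated 20 min at 37 °C with or without 1 mM compound. [14C]hypoxanthine (55 μCi/μmol) then added to 0.1 mM final for 60 min. Label in adenine or guanine nucleotides of the acid-soluble fraction measured by TLC; inhibition calculated against untreated cells.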

The test system of series [6] is Ehrlich. The series can be described thus: Inhibition of guanine nucleotide biosynthesis in mouse EAC assessed as [14C]hypoxanthine incorporation at 1 mM after 60 mins by TLC analysis. Type of series: functional. Particulars: 1 h. Put shortly: as §2
Another series relates to Candida albicans. The series can be described thus: Antimicrobial activity against Candida albicans at 0.4 umol/mL by broth microdilution method. It counts as functional, organism-based. Put shortly: (§3)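 Broth dilution in defined medium against clinical isolates of each organism.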
The subject of the next series is Epidermophyton floccosum. Put plainly: Antimicrobial activity against Epidermophyton floccosum at 0.4 umol/mL by broth microdilution method. Type of series: functional, organism-based. Put shortly:
as §3
For orientation: Dilution methods test growth across graded concentrations, often in twofold steps.

The test system of a further series is Microsporum canis. Put plainly: Antimicrobial activity against Microsporum canis at 0.4 umol/mL by broth microdilution method. It counts as functional, organism-based. Put shortly:
as §3

Another series deals with Pseudomonas aeruginosa. Put plainly: Antimicrobial activity against Pseudomonas aeruginosa at 0.4 umol/mL by broth microdilution method. It counts as functional, organism-based. Put shortly: as §3
Another series deals with Staphylococcus aureus. The series can be described thus: Antimicrobial activity against Staphylococcus aureus at 0.4 umol/mL by broth microdilution method. Type of series: functional, organism-based. Put shortly:
as §3

Series [7] concerns Trichophyton mentagrophytes. The series can be described thus: Antimicrobial activity against Trichophyton mentagrophytes at 0.4 umol/mL by broth microdilution method. Type of series: functional, organism-based. Put shortly: as §3
Series [8] relates to KB. The series can be described thus: Antiviral activity against Adenovirus type 3 infected in human KB cells assessed as inhibition of virus-induced cytopathic effect after 72 hrs relative to control. It counts as functional, cell-based. Particulars: Human adenovirus 3. Put shortly: as §1
The test system of series [9] is Mus musculus. The series can be described thus: Toxicity in Influenza B virus Lee infected Swiss-Webster mouse assessed as mortality at 100 mg/kg, po qd for 9 days. It counts as organism-based. The arrangement: dose 100 mg/kg, route oral. As to conditions: in vivo, 216 h.
Series [10] relates to Mus musculus. The series can be described thus: Toxicity in Influenza B virus Lee infected Swiss-Webster mouse assessed as mortality at 50 mg/kg, po qd for 9 days. It counts as organism-based. Set-up: dose 50 mg/kg, route oral. Particulars: in vivo, 216 h.
The subject of series [11] is Mus musculus. Put plainly: Toxicity in Influenza B virus Lee infected Swiss-Webster mouse assessed as mortality at 12.5 mg/kg, po qd for 9 days. Type of series: organism-based. The arrangement: dose 12.5 mg/kg, route oral. As to conditions: in vivo, 216 h.
The test system of series [12] is Influenza B virus. The series can be described thus: Antiviral activity against Influenza B virus Lee infected in Swiss-Webster mouse assessed as host mean survival days at 3.1 mg/kg, po qd for 9 days. It counts as functional, B/Lee/1940.
Series [13] concerns Escherichia coli. Put plainly: Inhibition of Escherichia coli IMP dehydrogenase assessed as ratio of compound concentration for 50% inhibition of enzyme activity to 1.7 to 3 x 10^-5 M of substrate concentration. Put shortly:
(§4)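 Enzymes partially purified from Escherichia coli B. Substrate at 1.7-3.0 × 10^-5 M. Value is the ratio of inhibitor concentration giving 50% inhibition to substrate concentration.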

The test system of series [14] is Escherichia coli. The series can be described thus: Inhibition of Escherichia coli adenylosuccinate synthetase assessed as ratio of compound concentration for 50% inhibition of enzyme activity to 1.7 to 3 x 10^-5 M of substrate concentration. Put shortly: as §4
Series [15] deals with Bifunctional purine biosynthesis protein ATIC (Homo sapiens) (UniProt P31939). The series can be described thus: Inhibition of Escherichia coli IMP cyclohydrolase (unknown origin) assessed as ratio of compound concentration for 50% inhibition of enzyme activity to 1.7 to 3 x 10^-5 M of substrate concentration. Put shortly: as §4
Chain of Bifunctional purine biosynthesis protein ATIC (Homo sapiens) (P31939 whole entry, looked up): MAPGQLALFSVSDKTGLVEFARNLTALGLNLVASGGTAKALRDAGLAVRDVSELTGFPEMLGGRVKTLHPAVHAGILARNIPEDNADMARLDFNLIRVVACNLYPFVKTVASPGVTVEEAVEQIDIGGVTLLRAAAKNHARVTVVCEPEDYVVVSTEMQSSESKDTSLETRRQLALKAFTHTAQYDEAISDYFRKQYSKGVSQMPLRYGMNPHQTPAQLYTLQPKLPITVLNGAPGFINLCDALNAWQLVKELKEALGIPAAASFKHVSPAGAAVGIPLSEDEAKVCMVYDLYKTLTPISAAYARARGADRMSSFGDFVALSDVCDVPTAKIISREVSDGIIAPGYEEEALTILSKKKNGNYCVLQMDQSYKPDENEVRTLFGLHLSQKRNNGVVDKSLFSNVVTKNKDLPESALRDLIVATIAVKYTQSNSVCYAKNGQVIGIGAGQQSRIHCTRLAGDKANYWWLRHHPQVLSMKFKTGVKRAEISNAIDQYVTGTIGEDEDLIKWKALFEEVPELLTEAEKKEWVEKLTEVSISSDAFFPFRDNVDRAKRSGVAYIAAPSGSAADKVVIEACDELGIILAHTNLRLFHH
Series [16] concerns Influenza B virus. Put plainly: Antiviral activity against Influenza B virus Lee infected in Swiss-Webster mouse assessed as host mean survival days at 40 mg/kg, po qd for 9 days. Type of series: functional, B/Lee/1940.
Series [17] deals with Influenza B virus. The series can be described thus: Antiviral activity against Influenza B virus Lee infected in Swiss-Webster mouse assessed as host mean survival days at 10 mg/kg, po qd for 9 days. It counts as functional, B/Lee/1940.
Series [18] deals with Escherichia coli. Put plainly: Antimicrobial activity against Escherichia coli at 0.0025 to 0.125 umol/mL by broth microdilution method. It counts as functional, organism-based. Put shortly: as §3
Series [19] has as its system Influenza B virus. The series can be described thus: Antiviral activity against Influenza B virus Lee infected in Swiss-Webster mouse assessed as host mean survival days at 2.5 mg/kg, po qd for 9 days. Type of series: functional, B/Lee/1940.

As to `N#CCc1c(C(N)=O)ncn1[C@@H]1O[C@H](CO)[C@@H](O)[C@H]1O`, the result in the series with Human alphaherpesvirus 1 and with Human alphaherpesvirus 2 was Active. Also, the outcome with Vaccinia virus, in the series on Human respirovirus 3, in the series on KB [1], in the series with Candida albicans, in the series with Epidermophyton floccosum and in the series with Microsporum canis was inactive. Also, the result (in the series with Pseudomonas aeruginosa; with Staphylococcus aureus; in [7]) was inactive. Further, the Time is above 0.3 days with Influenza B virus [2], 0.118 days with Influenza B virus [3] and above 0.3 days in the series on Influenza B virus [4]. Besides, the results for the inhibition at 1000 µM with Ehrlich [5] and in the series with Ehrlich [6] were 6% and 11%, respectively.

As to `N#CCc1[nH]cnc1C(N)=O`, the result in the series on KB [8], in the series on Human alphaherpesvirus 1, with Human respirovirus 3 and with KB [1] was Active. The Activity result in the series with Mus musculus [9], in the series with Mus musculus [10] and in the series on Mus musculus [11] was “Non-toxic” each time. Moreover, the Time in the series on Influenza B virus [2] was 0.118 days; in the series with Influenza B virus [3] it was above 0.3 days; with Influenza B virus [4], above 0.3 days; in the series with Influenza B virus [12], 0.23 days. The inhibition at 1000 µM in the series with Ehrlich [5] amounted to 8%; in the series on Ehrlich [6], 39%. Besides, the result (in the series on Candida albicans; in the series on Epidermophyton floccosum; with Microsporum canis; in the series with Pseudomonas aeruginosa; in the series on Staphylococcus aureus; in series [7]) was inactive.

In the case of `NC(=O)c1ncn([C@@H]2O[C@H](COP(=O)(O)O)[C@@H](O)[C@H]2O)n1`, the Ratio with Escherichia coli [13] was determined as 0.016; with Escherichia coli [14] it was 160; in [15] it was 0.46.

In the case of `Nc1cc2[nH]cnc2c(=O)[nH]1` [DEZAGUANINE], the outcome in the series on KB [8], with Human alphaherpesvirus 1, in the series on Human alphaherpesvirus 2, in the series on Vaccinia virus, with Human respirovirus 3 and in the series with KB [1] was Active. The outcome in the series on Escherichia coli [18] was Active. The Time in the series on Influenza B virus [16] was 0.23 days; in the series with Influenza B virus [17], above 0.3 days. Also, the figures for the inhibition at 1000 µM in the series with Ehrlich [5] and in the series with Ehrlich [6] were 20% and 40%, respectively. Also, the result (in the series with Candida albicans; in the series with Epidermophyton floccosum; in the series on Microsporum canis; in the series with Pseudomonas aeruginosa; in the series on Staphylococcus aureus; in series [7]) was inactive.

On to `Nc1cc2c(ncn2[C@@H]2O[C@H](CO)[C@@H](O)[C@H]2O)c(=O)[nH]1`, for which the result in the series with KB [8], in the series with Human alphaherpesvirus 1, in the series on Human alphaherpesvirus 2, with Vaccinia virus, in the series with Human respirovirus 3 and in the series with KB [1] was Active. In addition, the Time in the series on Influenza B virus [16] is above 0.3 days; in the series with Influenza B virus [17], above 0.3 days; with Influenza B virus [19] it was 0.118 days. Also, the inhibition at 1000 µM was 24% in the series with Ehrlich [5] and 38% in the series on Ehrlich [6]. For the same molecule, the outcome (with Candida albicans; in the series with Epidermophyton floccosum; in the series on Microsporum canis; with Pseudomonas aeruginosa; in the series with Staphylococcus aureus; in series [7]) was inactive.
